# Test results taken from ChEMBL document CHEMBL1137403, “Discovery of 2-[4-{{2-(2S,5R)-2-cyano-5-ethynyl-1-pyrrolidinyl]-2-oxoethyl]amino]- 4-methyl-1-piperidinyl]-4-pyridinecarboxylic acid (ABT-279): a very potent, selective, effective, and well-tolerated inhibitor of dipeptidyl peptidase-IV, useful for the treatment of diabetes” (J Med Chem, 2006).
# Calls of active or inactive are those of the source. The rule behind the calls is not given here.
# Tests used:
# [1] = Tmax in Sprague-Dawley rat at 5 mg/kg, po; assay type: ADME, organism-based; design: dose 5 mg/kg, route oral; conditions: in vivo
# [2] = biological target: Dipeptidyl peptidase 4 (Rattus norvegicus) (UniProt P14740); test: Inhibition of Zucker rat plasma DPP4 after 4 hrs at 1 mg/kg; assay type: functional, organism-based; design: dose 1 mg/kg
# Dipeptidyl peptidase 4 (Rattus norvegicus), sequence (P14740 whole entry, looked up): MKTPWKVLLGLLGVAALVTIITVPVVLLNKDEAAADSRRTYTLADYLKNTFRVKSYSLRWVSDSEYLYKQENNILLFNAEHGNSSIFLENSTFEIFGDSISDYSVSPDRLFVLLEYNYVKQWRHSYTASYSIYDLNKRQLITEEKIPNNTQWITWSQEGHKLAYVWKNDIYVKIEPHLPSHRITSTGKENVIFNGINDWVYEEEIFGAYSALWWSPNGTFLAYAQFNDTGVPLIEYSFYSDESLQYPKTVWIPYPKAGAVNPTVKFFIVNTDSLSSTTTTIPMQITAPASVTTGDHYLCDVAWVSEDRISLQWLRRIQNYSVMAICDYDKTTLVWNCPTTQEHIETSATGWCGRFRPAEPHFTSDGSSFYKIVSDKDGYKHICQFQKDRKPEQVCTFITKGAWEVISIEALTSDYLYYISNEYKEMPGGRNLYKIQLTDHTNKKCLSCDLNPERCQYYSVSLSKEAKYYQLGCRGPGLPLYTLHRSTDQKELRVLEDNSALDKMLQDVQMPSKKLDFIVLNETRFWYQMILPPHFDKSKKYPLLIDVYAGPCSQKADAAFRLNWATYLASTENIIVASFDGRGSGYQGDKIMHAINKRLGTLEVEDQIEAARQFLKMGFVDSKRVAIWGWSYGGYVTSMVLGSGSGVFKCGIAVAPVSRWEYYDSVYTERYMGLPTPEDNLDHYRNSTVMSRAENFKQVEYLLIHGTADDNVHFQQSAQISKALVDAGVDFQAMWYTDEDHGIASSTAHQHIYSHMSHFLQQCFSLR
# Method in brief: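 Female Zucker diabetic fatty rats, 10 weeks old, fasted overnight, then given a single oral dose of 1 mg/kg or vehicle. Plasma DPP-IV activity inhibition and plasma drug level were measured 4 h post-dose, at the point when the rats were given free access to a liquid mixed meal (Ensure).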
# [3] = AUC in Beagle dog at 2.5 mg/kg, iv; assay type: ADME, organism-based, Canis lupus familiaris; design: dose 2.5 mg/kg, route intravenous; conditions: plasma
# Method in brief: (§1)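 Single intravenous dose. Plasma drug exposure is reported as area under the curve in µg-hr/mL. It is listed in the same table as T1/2, Vss, Vβ and plasma clearance (CLp).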
# [4] = Volume of distribution in Beagle dog at 2.5 mg/kg, iv; assay type: ADME, organism-based, Canis lupus familiaris; design: dose 2.5 mg/kg, route intravenous; conditions: in vivo, read-out: Vss
# [5] = AUC in Beagle dog at 2.5 mg/kg, po; assay type: ADME, organism-based, Canis lupus familiaris; design: dose 2.5 mg/kg, route oral; conditions: plasma
# [6] = Plasma clearance in Sprague-Dawley rat at 5 mg/kg, iv; assay type: ADME, organism-based; design: dose 5 mg/kg, route intravenous
# [7] = Plasma clearance in cynomolgus monkey at 2.5 mg/kg, iv; assay type: ADME, organism-based, Macaca fascicularis; design: dose 2.5 mg/kg, route intravenous
# [8] = Half life in Beagle dog at 2.5 mg/kg, po; assay type: ADME, organism-based, Canis lupus familiaris; design: dose 2.5 mg/kg, route oral; conditions: in vivo
# [9] = system: Mus musculus; test: Clastogenicity in mouse upto 2000 mg/kg; assay type: functional, organism-based; design: dose 2000 mg/kg
# Method in brief: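 Murine in vivo clastogenicity test, dosed at up to 2000 mg/kg.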
# [10] = Volume of distribution in terminal phase in Beagle dog at 2.5 mg/kg, iv; assay type: ADME, organism-based, Canis lupus familiaris; design: dose 2.5 mg/kg, route intravenous; conditions: in vivo, read-out: Vbeta
# [11] = AUC in cynomolgus monkey at 2.5 mg/kg, po; assay type: ADME, organism-based, Macaca fascicularis; design: dose 2.5 mg/kg, route oral; conditions: plasma
# [12] = Volume of distribution in cynomolgus monkey at 2.5 mg/kg, iv; assay type: ADME, organism-based, Macaca fascicularis; design: dose 2.5 mg/kg, route intravenous; conditions: in vivo, read-out: Vss
# [13] = biological target: Cytochrome P450 2D6 (Homo sapiens, UniProt P10635); test: Inhibition of CYP2D6; assay type: ADME
# Cytochrome P450 2D6, sequence (P10635 whole entry): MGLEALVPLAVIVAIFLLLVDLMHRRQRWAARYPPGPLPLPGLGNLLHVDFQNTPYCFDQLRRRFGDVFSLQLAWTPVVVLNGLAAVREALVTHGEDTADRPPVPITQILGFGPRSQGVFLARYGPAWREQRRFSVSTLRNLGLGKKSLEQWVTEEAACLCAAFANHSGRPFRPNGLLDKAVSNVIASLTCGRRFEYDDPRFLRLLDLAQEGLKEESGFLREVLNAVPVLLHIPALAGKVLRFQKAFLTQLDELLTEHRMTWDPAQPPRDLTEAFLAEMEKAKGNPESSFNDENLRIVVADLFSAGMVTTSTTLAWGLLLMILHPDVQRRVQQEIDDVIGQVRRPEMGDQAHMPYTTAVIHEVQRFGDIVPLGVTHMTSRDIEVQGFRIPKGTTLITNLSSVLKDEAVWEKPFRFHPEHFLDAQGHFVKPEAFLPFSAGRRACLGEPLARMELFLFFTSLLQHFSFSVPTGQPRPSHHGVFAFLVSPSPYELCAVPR
# [14] = Cmax in cynomolgus monkey at 2.5 mg/kg, po; assay type: ADME, organism-based, Macaca fascicularis; design: dose 2.5 mg/kg, route oral; conditions: in vivo
# [15] = species on record: Rattus norvegicus; test: Reduction in glucagon level in Zucker rat after 30 mins relative to control; assay type: functional; design: scale not given: the % may be the effect or the level left
# Method in brief: (§2)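 Female ZDF rats, 10 weeks old, fasted overnight, then dosed orally with vehicle or drug. Four hours after dosing (t = 0) they had free access for 4 h to a liquid mixed meal (Ensure). Plasma was sampled for drug level, active GLP-1, insulin, glucagon and glucose.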
# [16] = species on record: Rattus norvegicus; test: Increase in insulin level in Zucker rat after 10 mins relative to control; assay type: functional; method in brief: as §2
# [17] = Drug level in Zucker rat plasma after 4 hrs at 1 mg/kg; assay type: ADME, organism-based; design: dose 1 mg/kg; conditions: read-out: Drug uptake; method in brief: as §2
# [18] = biological target: T1, Prolyl endopeptidase FAP (Homo sapiens, UniProt Q12884); test: Inhibition of FAPalpha
# T1 sequence (Q12884 whole entry): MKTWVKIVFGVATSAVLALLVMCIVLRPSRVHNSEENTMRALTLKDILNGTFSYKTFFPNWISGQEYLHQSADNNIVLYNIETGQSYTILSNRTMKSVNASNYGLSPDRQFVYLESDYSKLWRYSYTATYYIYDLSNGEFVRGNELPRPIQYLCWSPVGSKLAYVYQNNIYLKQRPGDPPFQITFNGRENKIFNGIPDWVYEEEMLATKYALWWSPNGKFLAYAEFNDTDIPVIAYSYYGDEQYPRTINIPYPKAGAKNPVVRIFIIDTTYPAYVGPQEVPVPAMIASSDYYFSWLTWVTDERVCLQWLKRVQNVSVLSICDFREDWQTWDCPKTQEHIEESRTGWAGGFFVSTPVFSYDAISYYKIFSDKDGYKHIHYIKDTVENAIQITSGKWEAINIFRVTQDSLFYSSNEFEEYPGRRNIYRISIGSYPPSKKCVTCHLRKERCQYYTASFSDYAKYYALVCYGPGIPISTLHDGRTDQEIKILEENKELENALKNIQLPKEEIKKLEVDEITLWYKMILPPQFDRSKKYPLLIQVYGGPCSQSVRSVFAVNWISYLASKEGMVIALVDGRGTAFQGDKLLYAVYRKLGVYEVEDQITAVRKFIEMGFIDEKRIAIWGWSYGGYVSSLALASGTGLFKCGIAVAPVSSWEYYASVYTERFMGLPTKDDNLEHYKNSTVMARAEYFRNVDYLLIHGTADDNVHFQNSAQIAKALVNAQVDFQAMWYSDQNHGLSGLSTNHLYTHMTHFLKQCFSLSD
# [19] = biological target: Cytochrome P450 2C9 (Homo sapiens, UniProt P11712); test: Inhibition of CYP2C9; assay type: ADME
# Cytochrome P450 2C9, sequence (P11712 whole entry): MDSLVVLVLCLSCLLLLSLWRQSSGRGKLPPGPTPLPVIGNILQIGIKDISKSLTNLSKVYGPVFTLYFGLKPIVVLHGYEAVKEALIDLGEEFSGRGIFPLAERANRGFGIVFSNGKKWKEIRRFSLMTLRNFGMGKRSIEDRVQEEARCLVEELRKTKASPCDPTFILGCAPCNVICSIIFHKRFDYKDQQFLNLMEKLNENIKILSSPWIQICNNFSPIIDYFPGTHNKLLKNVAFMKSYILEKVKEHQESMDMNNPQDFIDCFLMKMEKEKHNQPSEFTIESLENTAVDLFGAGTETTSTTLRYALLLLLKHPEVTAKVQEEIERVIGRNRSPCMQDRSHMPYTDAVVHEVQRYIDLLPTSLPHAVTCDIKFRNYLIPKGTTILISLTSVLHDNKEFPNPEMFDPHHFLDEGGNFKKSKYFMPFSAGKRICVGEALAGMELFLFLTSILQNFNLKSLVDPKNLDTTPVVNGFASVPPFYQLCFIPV
# [20] = AUC in Sprague-Dawley rat at 5 mg/kg, iv; assay type: ADME, organism-based; design: dose 5 mg/kg, route intravenous; conditions: plasma; method in brief: as §1
# [21] = Oral bioavailability in Sprague-Dawley rat at 5 mg/kg, po; assay type: ADME, organism-based; conditions: in vivo
# [22] = AUC in cynomolgus monkey at 2.5 mg/kg, iv; assay type: ADME, organism-based, Macaca fascicularis; design: dose 2.5 mg/kg, route intravenous; conditions: plasma; method in brief: as §1
# [23] = Plasma clearance in Beagle dog at 2.5 mg/kg, iv; assay type: ADME, organism-based, Canis lupus familiaris; design: dose 2.5 mg/kg, route intravenous
# [24] = Tmax in cynomolgus monkey at 2.5 mg/kg, po; assay type: ADME, organism-based, Macaca fascicularis; design: dose 2.5 mg/kg, route oral; conditions: in vivo
# [25] = Volume of distribution in Sprague-Dawley rat at 5 mg/kg, iv; assay type: ADME, organism-based; design: dose 5 mg/kg, route intravenous; conditions: in vivo, read-out: Vss
# [26] = Half life in cynomolgus monkey at 2.5 mg/kg, iv; assay type: ADME, organism-based, Macaca fascicularis; design: dose 2.5 mg/kg, route intravenous; conditions: in vivo
# [27] = Cmax in Beagle dog at 2.5 mg/kg, po; assay type: ADME, organism-based, Canis lupus familiaris; design: dose 2.5 mg/kg, route oral; conditions: in vivo
compound,measurement,setting,value
C#C[C@H]1CC[C@@H](C#N)N1C(=O)CNC1(C)CCN(c2cc(C(=O)O)ccn2)CC1,Tmax,[1],4.7 h
same,inhibition,[2],87%
same,AUC,[3],2800 ng·h/mL
same,Vd,[4],1.5 L/kg
same,AUC,[5],970 ng·h/mL
same,clearance,[6],11.3 mL/min/kg
same,clearance,[7],8.5 mL/min/kg
same,half-life,[8],5.3 h
same,Activity,[9],inactive
same,Vd,[10],8.5 L/kg
same,AUC,[11],580 ng·h/mL
same,Vd,[12],0.3 L/kg
same,IC50,[13],> 30 µM
same,Cmax,[14],140 ng/mL
same,Activity,[15],50%
same,Activity,[16],60%
same,concentration at 4 h,[17],18 ng/mL
same,Ki,[18],> 30 µM
same,IC50,[19],> 30 µM
same,AUC,[20],7600 ng·h/mL
same,bioavailability,[21],28%
same,AUC,[22],5200 ng·h/mL
same,clearance,[23],15.2 mL/min/kg
same,Tmax,[24],2.7 h
same,Vd,[25],2.2 L/kg
same,half-life,[26],1.7 h
same,Cmax,[27],300 ng/mL
